How the values were obtained:
Plasmodium falciparum [1] = assay: ST_JUDE: Plasmodium falciparum K1 EC50 (uM) as measured by SYBR green dye; assay type: functional, organism-based
Plasmodium falciparum [2] = assay: ST_JUDE: Cytotoxicity against Plasmodium falciparum W2; assay type: functional, organism-based
Trypanosoma brucei = assay: ST_JUDE: Cytotoxicity using luciferase to measure ATP as an indicator of the viability of Trypanosoma brucei; assay type: functional, organism-based
Plasmodium falciparum [3] = assay: ST_JUDE: Cytotoxicity against Plasmodium falciparum D10 transfected with yeast DHOD; assay type: functional, organism-based
[4] = ST_JUDE: Cytotoxicity using luciferase to measure ATP as an indicator of the viability of human foreskin fibroblast cells (BJ); assay type: toxicity, cell-based
Plasmodium falciparum [5] = assay: ST_JUDE: Cytotoxicity against Plasmodium falciparum K1; assay type: functional, organism-based
Procedure, shortened: (§1)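 Asexual P. falciparum grown in human erythrocytes, exposed to compounds for 72 h, and growth read as the DNA quantity in treated versus control cultures. Dose-response run at 12 concentrations from 10 μM to 5 nM.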

Plasmodium falciparum [6] = assay: ST_JUDE: Cytotoxicity against Plasmodium falciparum Dd2; assay type: functional, organism-based
Plasmodium falciparum [7] = assay: ST_JUDE: Cytotoxicity against Plasmodium falciparum SB-A6; assay type: functional, organism-based
[8] = ST_JUDE: Cytotoxicity using luciferase to measure ATP as an indicator of the viability of human epithelial hepatocellular carcinoma cells (HepG2); assay type: toxicity, cell-based
[9] = ST_JUDE: Cytotoxicity using luciferase to measure ATP as an indicator of the viability of human epithelial embryonic kidney cells (HEK293); assay type: toxicity, cell-based
Leishmania major = assay: ST_JUDE: Cytotoxicity using Alamar Blue to measure viability of Leishmania major; assay type: functional, organism-based
Procedure, shortened: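 L. major promastigotes; drug susceptibility read with Alamar Blue.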

Plasmodium falciparum [10] = assay: ST_JUDE: Plasmodium falciparum 3D7 EC50 (uM) as measured by SYBR green dye; assay type: functional, organism-based
Toxoplasma gondii = assay: ST_JUDE: Growth inhibition of to Toxoplasma gondii, in human U-2OS cells, as measured by luciferase.; assay type: functional, organism-based; settings: RH, U2OS
Procedure, shortened: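 T. gondii parasites engineered to express luciferase; drug sensitivity read by luminescence.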

Plasmodium falciparum [11] = assay: ST_JUDE: Cytotoxicity against Plasmodium falciparum V1/S; assay type: functional, organism-based
[12] = ST_JUDE: Cytotoxicity using luciferase to measure ATP as an indicator of the viability of human Burkitt''s lymphoma lymphoblast cells (Raji); assay type: toxicity, cell-based
Plasmodium falciparum [13] = assay: ST_JUDE: Cytotoxicity against Plasmodium falciparum 3D7; assay type: functional, organism-based; procedure, shortened: as §1

Structure (SMILES) | EC50 (Plasmodium falciparum [1]) [nM] | EC50 (Plasmodium falciparum [2]) [nM] | EC50 (Trypanosoma brucei) [nM] | EC50 (Plasmodium falciparum [3]) [nM] | EC50 [4] [nM] | EC50 (Plasmodium falciparum [5]) [nM] | EC50 (Plasmodium falciparum [6]) [nM] | EC50 (Plasmodium falciparum [7]) [nM] | EC50 [8] [nM] | EC50 [9] [nM] | EC50 (Leishmania major) [nM] | EC50 (Plasmodium falciparum [10]) [nM] | EC50 (Toxoplasma gondii) [nM] | EC50 (Plasmodium falciparum [11]) [nM] | EC50 [12] [nM] | EC50 (Plasmodium falciparum [13]) [nM]
CCN(CC)CCn1c(=N)n(CC(O)c2ccc(Cl)c(Cl)c2)c2ccccc21 (centres undefined) | 761 | 722 | 4960 | 842 | > 43100 | 1030 | 480 | 1070 | 7180 | 30700 | > 18400 | 907 | 9010 | 1110 | > 43100 | 804
O=C(Nc1cccc(Cl)c1N1CCOCC1)C(Cl)(Cl)Cl | 2980 | > 7760 | > 29000 | 3380 | > 30200 | 1400 | 2470 | 2790 | > 30200 | > 30200 | > 12900 | 8600 | > 16600 | 1080 | > 30200 | 1540
CC[n+]1ccccc1C=Cc1ccc(N(C)C)cc1 | 704 | > 11600 | 14300 | 1470 | > 45300 | 1140 | 1820 | 1920 | > 45300 | > 45300 | > 19400 | > 15000 | > 24800 | 1980 | 3860 | 1080
COc1ccc(C2CC(=O)C3=C(C2)NC(=O)CC3c2ccc(C(F)(F)F)cc2)cc1OC (centres undefined) | 872 | 417 | > 45500 | 1110 | > 47500 | 1590 | 894 | 1090 | > 47500 | > 47500 | > 20300 | 599 | > 26000 | 1190 | > 47500 | 2150
CCc1ccccc1NC(=O)C1c2ccccc2C(=O)N(CC(C)C)C1c1cccs1 (centres undefined) | 526 | 679 | 12900 | 1080 | > 43000 | 1080 | 1210 | 1010 | > 43000 | > 43000 | > 18400 | 511 | > 23600 | 1150 | > 43000 | 938
Cc1ccc(C2CC(C(F)(F)F)n3nc(C(=O)N4CCN(C(c5ccccc5)c5ccccc5)CC4)cc3N2)cc1 (centres undefined) | 10400 | > 11000 | 5410 | > 11000 | > 42700 | > 11000 | 1370 | 448 | > 42700 | > 42700 | > 18300 | 668 | > 23400 | > 11000 | > 42700 | 1120
CCN(CC)CCN1C(=O)c2ccccc2NC1c1ccc(Cl)cc1 (centres undefined) | 526 | 1950 | > 41100 | 1870 | > 42900 | 1670 | 1120 | 2000 | > 42900 | > 42900 | > 18400 | 578 | > 23500 | 1140 | > 42900 | 2180
CC(C)c1ccc(CNCC(O)c2ccccc2)cc1 (centres undefined) | 439 | 1680 | 14400 | 4100 | > 52900 | 992 | 2250 | 4300 | > 52900 | 34500 | > 22600 | 1350 | > 29000 | 1150 | 23200 | 2400
CCOC(=O)C1(Cc2cccc(F)c2)CCN(Cc2ccccc2O)CC1 | 284 | 1010 | 25300 | 1420 | > 52600 | 402 | 679 | 1200 | > 52600 | > 52600 | > 22500 | 347 | > 28800 | 1270 | > 52600 | 1200
